# According to ChEMBL document CHEMBL4689842, “EUbOPEN Chemogenomics Library wave 1” (2021):
# What was measured:
# Fibroblast = assay: Incucyte cell viability with human fibroblast; assay type: toxicity, cell-based; details: 10 µM, compound concentration 10 uM; further: filed as whole numbers so only -1 and 0 and 1 occur
# HEK-293T = assay: Multiplex assay against HEK293T; assay type: toxicity, cell-based; details: human;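 on Population Tubulin-Different-Phenotype (%): share of the cells with healthy nuclei that show this phenotype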
# Method in brief: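 Cells were classed with CellPathfinder machine-learning gating, first as Hoechst high-intensity objects or normal cells, then (normal cells) as healthy, pyknosed or fragmented nuclei, and finally (pyknosed cells) as mitotic or apoptotic. Staining of live cells at seeding used Hoechst33342, BioTracker Green Microtubule Cytoskeleton Dye, MitoTracker Red and Annexin V Alexa Fluor 680, with imaging on a CQ1 microscope at 37°C and 5% CO2 after compound addition. Tubulin, mitochondrial-mass and membrane-permeability phenotypes are per cents of healthy-nucleus cells.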
# [1] = 0 h, replicate number 1, timepoint 0 hours
# [2] = 24 h, replicate number 1, timepoint 24 hours
# [3] = 24 h, replicate number 2, timepoint 24 hours
# [4] = 12 h, 1 µM, compound concentration 1 uM, replicate 1
# [5] = 12 h, 1 µM, compound concentration 1 uM, replicate 2
# [6] = 12 h, 10 µM, compound concentration 10 uM, replicate 1
# [7] = 12 h, 10 µM, compound concentration 10 uM, replicate 2
# [8] = 24 h, 1 µM, compound concentration 1 uM, replicate 1
# [9] = 24 h, 1 µM, compound concentration 1 uM, replicate 2
# [10] = 24 h, 10 µM, compound concentration 10 uM, replicate 1
# [11] = 24 h, 10 µM, compound concentration 10 uM, replicate 2
smiles,measurement,setting,value
CN(C)CCOc1ccc(-c2nc(-c3ccncc3)c(-c3ccc4c(c3)CC/C4=N\O)[nH]2)cc1 [SB590885],Growth Rate,Fibroblast; [1],0
same,Growth Rate,"Fibroblast; 18 h, replicate number 2, timepoint 18 hours",1
same,Growth Rate,Fibroblast; [2],1
same,Growth Rate,Fibroblast; [3],0
same,Population Apoptotic (%),HEK-293T; [4],25%
same,Population Fragmented Nuclei (%),HEK-293T; [4],15%
same,Population Healthy Nuclei (%),HEK-293T; [4],65%
same,Population Hoechst High Intensity Objects (%),HEK-293T; [4],22%
same,Population Membrane Permeable-Phenotype (%),HEK-293T; [4],30%
same,Population Mitochondria Different-Phenotype (%),HEK-293T; [4],8%
same,Population Mitotic Cells (%),HEK-293T; [4],74%
same,Population Normal (%),HEK-293T; [4],77%
same,Population Pyknosed Nuclei (%),HEK-293T; [4],18%
same,Population Tubulin-Different-Phenotype (%),HEK-293T; [4],44%
same,Total Cell Count,HEK-293T; [4],678
same,Population Apoptotic (%),HEK-293T; [5],17%
same,Population Fragmented Nuclei (%),HEK-293T; [5],2%
same,Population Healthy Nuclei (%),HEK-293T; [5],88%
same,Population Hoechst High Intensity Objects (%),HEK-293T; [5],12%
same,Population Membrane Permeable-Phenotype (%),HEK-293T; [5],12%
same,Population Mitochondria Different-Phenotype (%),HEK-293T; [5],23%
same,Population Mitotic Cells (%),HEK-293T; [5],82%
same,Population Normal (%),HEK-293T; [5],87%
same,Population Pyknosed Nuclei (%),HEK-293T; [5],8%
same,Population Tubulin-Different-Phenotype (%),HEK-293T; [5],76%
same,Total Cell Count,HEK-293T; [5],1120
same,Population Apoptotic (%),HEK-293T; [6],28%
same,Population Fragmented Nuclei (%),HEK-293T; [6],12%
same,Population Healthy Nuclei (%),HEK-293T; [6],69%
same,Population Hoechst High Intensity Objects (%),HEK-293T; [6],9%
same,Population Membrane Permeable-Phenotype (%),HEK-293T; [6],4%
same,Population Mitochondria Different-Phenotype (%),HEK-293T; [6],8%
same,Population Mitotic Cells (%),HEK-293T; [6],71%
same,Population Normal (%),HEK-293T; [6],90%
same,Population Pyknosed Nuclei (%),HEK-293T; [6],18%
same,Population Tubulin-Different-Phenotype (%),HEK-293T; [6],5%
same,Total Cell Count,HEK-293T; [6],676
same,Population Apoptotic (%),HEK-293T; [7],8%
same,Population Fragmented Nuclei (%),HEK-293T; [7],7%
same,Population Healthy Nuclei (%),HEK-293T; [7],87%
same,Population Hoechst High Intensity Objects (%),HEK-293T; [7],1%
same,Population Membrane Permeable-Phenotype (%),HEK-293T; [7],3%
same,Population Mitotic Cells (%),HEK-293T; [7],91%
same,Population Normal (%),HEK-293T; [7],98%
same,Population Pyknosed Nuclei (%),HEK-293T; [7],4%
same,Population Tubulin-Different-Phenotype (%),HEK-293T; [7],9%
same,Total Cell Count,HEK-293T; [7],1929
same,Population Apoptotic (%),HEK-293T; [8],24%
same,Population Fragmented Nuclei (%),HEK-293T; [8],15%
same,Population Healthy Nuclei (%),HEK-293T; [8],69%
same,Population Hoechst High Intensity Objects (%),HEK-293T; [8],24%
same,Population Membrane Permeable-Phenotype (%),HEK-293T; [8],23%
same,Population Mitochondria Different-Phenotype (%),HEK-293T; [8],14%
same,Population Mitotic Cells (%),HEK-293T; [8],75%
same,Population Normal (%),HEK-293T; [8],75%
same,Population Pyknosed Nuclei (%),HEK-293T; [8],15%
same,Population Tubulin-Different-Phenotype (%),HEK-293T; [8],48%
same,Total Cell Count,HEK-293T; [8],670
same,Population Apoptotic (%),HEK-293T; [9],10%
same,Population Fragmented Nuclei (%),HEK-293T; [9],6%
same,Population Healthy Nuclei (%),HEK-293T; [9],86%
same,Population Hoechst High Intensity Objects (%),HEK-293T; [9],18%
same,Population Membrane Permeable-Phenotype (%),HEK-293T; [9],27%
same,Population Mitochondria Different-Phenotype (%),HEK-293T; [9],7%
same,Population Mitotic Cells (%),HEK-293T; [9],89%
same,Population Normal (%),HEK-293T; [9],81%
same,Population Pyknosed Nuclei (%),HEK-293T; [9],6%
same,Population Tubulin-Different-Phenotype (%),HEK-293T; [9],65%
same,Total Cell Count,HEK-293T; [9],1437
same,Population Apoptotic (%),HEK-293T; [10],20%
same,Population Fragmented Nuclei (%),HEK-293T; [10],9%
same,Population Healthy Nuclei (%),HEK-293T; [10],85%
same,Population Hoechst High Intensity Objects (%),HEK-293T; [10],5%
same,Population Membrane Permeable-Phenotype (%),HEK-293T; [10],10%
same,Population Mitochondria Different-Phenotype (%),HEK-293T; [10],5%
same,Population Mitotic Cells (%),HEK-293T; [10],79%
same,Population Normal (%),HEK-293T; [10],94%
same,Population Pyknosed Nuclei (%),HEK-293T; [10],5%
same,Population Tubulin-Different-Phenotype (%),HEK-293T; [10],8%
same,Total Cell Count,HEK-293T; [10],810
same,Population Apoptotic (%),HEK-293T; [11],1%
same,Population Fragmented Nuclei (%),HEK-293T; [11],24%
same,Population Healthy Nuclei (%),HEK-293T; [11],73%
same,Population Hoechst High Intensity Objects (%),HEK-293T; [11],3%
same,Population Membrane Permeable-Phenotype (%),HEK-293T; [11],7%
same,Population Mitochondria Different-Phenotype (%),HEK-293T; [11],1%
same,Population Mitotic Cells (%),HEK-293T; [11],98%
same,Population Normal (%),HEK-293T; [11],96%
same,Population Pyknosed Nuclei (%),HEK-293T; [11],2%
same,Population Tubulin-Different-Phenotype (%),HEK-293T; [11],10%
same,Total Cell Count,HEK-293T; [11],3237
N#Cc1cnc(Nc2cc(NC[C@H]3CNCCO3)c(C(F)(F)F)cn2)cn1 [SRA-737],Growth Rate,Fibroblast; [1],0
same,Growth Rate,"Fibroblast; 6 h, replicate number 1, timepoint 6 hours",1
same,Growth Rate,"Fibroblast; 12 h, replicate number 1, timepoint 12 hours",1
same,Growth Rate,"Fibroblast; 18 h, replicate number 1, timepoint 18 hours",1
same,Growth Rate,Fibroblast; [2],0
same,Growth Rate,Fibroblast; [3],1
same,Population Apoptotic (%),HEK-293T; [4],16%
same,Population Fragmented Nuclei (%),HEK-293T; [4],13%
same,Population Healthy Nuclei (%),HEK-293T; [4],66%
same,Population Hoechst High Intensity Objects (%),HEK-293T; [4],13%
same,Population Membrane Permeable-Phenotype (%),HEK-293T; [4],3%
same,Population Mitochondria Different-Phenotype (%),HEK-293T; [4],3%
same,Population Mitotic Cells (%),HEK-293T; [4],83%
same,Population Normal (%),HEK-293T; [4],86%
same,Population Pyknosed Nuclei (%),HEK-293T; [4],19%
same,Population Tubulin-Different-Phenotype (%),HEK-293T; [4],3%
same,Total Cell Count,HEK-293T; [4],617
same,Population Apoptotic (%),HEK-293T; [5],12%
same,Population Fragmented Nuclei (%),HEK-293T; [5],11%
same,Population Healthy Nuclei (%),HEK-293T; [5],84%
same,Population Hoechst High Intensity Objects (%),HEK-293T; [5],2%
same,Population Membrane Permeable-Phenotype (%),HEK-293T; [5],2%
same,Population Mitochondria Different-Phenotype (%),HEK-293T; [5],7%
same,Population Mitotic Cells (%),HEK-293T; [5],87%
same,Population Normal (%),HEK-293T; [5],97%
same,Population Pyknosed Nuclei (%),HEK-293T; [5],3%
same,Population Tubulin-Different-Phenotype (%),HEK-293T; [5],5%
same,Total Cell Count,HEK-293T; [5],2034
same,Population Apoptotic (%),HEK-293T; [6],20%
same,Population Fragmented Nuclei (%),HEK-293T; [6],10%
same,Population Healthy Nuclei (%),HEK-293T; [6],69%
same,Population Hoechst High Intensity Objects (%),HEK-293T; [6],14%
same,Population Mitochondria Different-Phenotype (%),HEK-293T; [6],6%
same,Population Mitotic Cells (%),HEK-293T; [6],79%
same,Population Normal (%),HEK-293T; [6],85%
same,Population Pyknosed Nuclei (%),HEK-293T; [6],20%
same,Population Tubulin-Different-Phenotype (%),HEK-293T; [6],5%
same,Total Cell Count,HEK-293T; [6],721
same,Population Apoptotic (%),HEK-293T; [7],13%
same,Population Fragmented Nuclei (%),HEK-293T; [7],6%
same,Population Healthy Nuclei (%),HEK-293T; [7],85%
same,Population Hoechst High Intensity Objects (%),HEK-293T; [7],3%
same,Population Membrane Permeable-Phenotype (%),HEK-293T; [7],2%
same,Population Mitochondria Different-Phenotype (%),HEK-293T; [7],16%
same,Population Mitotic Cells (%),HEK-293T; [7],86%
same,Population Normal (%),HEK-293T; [7],96%
same,Population Pyknosed Nuclei (%),HEK-293T; [7],8%
same,Population Tubulin-Different-Phenotype (%),HEK-293T; [7],16%
same,Total Cell Count,HEK-293T; [7],1376
same,Population Apoptotic (%),HEK-293T; [8],9%
same,Population Fragmented Nuclei (%),HEK-293T; [8],10%
same,Population Healthy Nuclei (%),HEK-293T; [8],77%
same,Population Hoechst High Intensity Objects (%),HEK-293T; [8],7%
same,Population Membrane Permeable-Phenotype (%),HEK-293T; [8],5%
same,Population Mitochondria Different-Phenotype (%),HEK-293T; [8],2%
same,Population Mitotic Cells (%),HEK-293T; [8],90%
same,Population Normal (%),HEK-293T; [8],92%
same,Population Pyknosed Nuclei (%),HEK-293T; [8],11%
same,Population Tubulin-Different-Phenotype (%),HEK-293T; [8],4%
same,Total Cell Count,HEK-293T; [8],740
same,Population Apoptotic (%),HEK-293T; [9],5%
same,Population Fragmented Nuclei (%),HEK-293T; [9],34%
same,Population Healthy Nuclei (%),HEK-293T; [9],63%
same,Population Hoechst High Intensity Objects (%),HEK-293T; [9],4%
same,Population Membrane Permeable-Phenotype (%),HEK-293T; [9],8%
same,Population Mitochondria Different-Phenotype (%),HEK-293T; [9],1%
same,Population Mitotic Cells (%),HEK-293T; [9],94%
same,Population Normal (%),HEK-293T; [9],95%
same,Population Pyknosed Nuclei (%),HEK-293T; [9],2%
same,Population Tubulin-Different-Phenotype (%),HEK-293T; [9],10%
same,Total Cell Count,HEK-293T; [9],3420
same,Population Apoptotic (%),HEK-293T; [10],25%
same,Population Fragmented Nuclei (%),HEK-293T; [10],10%
same,Population Healthy Nuclei (%),HEK-293T; [10],70%
same,Population Hoechst High Intensity Objects (%),HEK-293T; [10],10%
same,Population Membrane Permeable-Phenotype (%),HEK-293T; [10],4%
same,Population Mitochondria Different-Phenotype (%),HEK-293T; [10],6%
same,Population Mitotic Cells (%),HEK-293T; [10],75%
same,Population Normal (%),HEK-293T; [10],89%
same,Population Pyknosed Nuclei (%),HEK-293T; [10],18%
same,Population Tubulin-Different-Phenotype (%),HEK-293T; [10],15%
same,Total Cell Count,HEK-293T; [10],729
same,Population Apoptotic (%),HEK-293T; [11],21%
same,Population Fragmented Nuclei (%),HEK-293T; [11],12%
same,Population Healthy Nuclei (%),HEK-293T; [11],64%
same,Population Hoechst High Intensity Objects (%),HEK-293T; [11],8%
same,Population Membrane Permeable-Phenotype (%),HEK-293T; [11],7%
same,Population Mitochondria Different-Phenotype (%),HEK-293T; [11],17%
same,Population Mitotic Cells (%),HEK-293T; [11],78%
same,Population Normal (%),HEK-293T; [11],91%
same,Population Pyknosed Nuclei (%),HEK-293T; [11],22%
same,Population Tubulin-Different-Phenotype (%),HEK-293T; [11],44%
same,Total Cell Count,HEK-293T; [11],1254
